Here are results for 1 compound from ChEMBL document CHEMBL4007469, “Design and synthesis of dalbergin analogues and evaluation of anti-osteoporotic activity” (Bioorg Med Chem Lett, 2017).

Activity calls are given as the source filed them. The calls are words filed in the database; no cut-off is given here.

Series [1] has as its system Mus musculus. Briefly: Anti-osteoporotic activity in ovariectomized postmenopausal Balb/c mouse model assessed as induction of femur bone marrow cell differentiation by measuring increase in ALP activity at 1 mg/kg, po qd via gavage for 6 weeks relative to control. It counts as functional. In short, it runs like this: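 Ovariectomized 8-week-old female Balb/c mice given 1.0 mg/kg/day orally by gavage for 6 weeks; bone marrow cells then cultured ex vivo. ALP activity read at 405 nm; mineralized nodules stained with Alizarin Red at day 21 of culture. Mean ± SE versus OVx group.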

A short description of series [2]: Induction of osteoblast differentiation in mouse calvarial cells assessed as compound concentration required for maximum increase in ALP activity using PNPP as substrate after 48 hrs. It counts as functional, Calvarial cell.
The nature of series [3]: Induction of osteoblast differentiation in mouse calvarial cells assessed as increase in ALP activity using PNPP as substrate after 48 hrs. To be noted: Calvarial cell. It counts as functional, cell-based.
In series [4] the test system is Mus musculus. Kind of series: In vivo induction of osteogenesis in Balb/c mouse assessed as bone formation at 0.5 to 1 mg/kg/day, sc over calvarial surface for 5 consecutive days. It counts as functional, organism-based. In short, it runs like this: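 Three-week-old Balb/c mice (3 per group) injected subcutaneously over the calvarial surface daily for 5 consecutive days at 0.1, 0.5, 1 and 5 mg/kg/day. Calvaria fixed in 4% formaldehyde, paraffin-embedded, H&E-stained; tetracycline and calcein (20 mg/kg each, ip) given for MAR/BFR histomorphometry; calvarial mRNA by RT-PCR. Mean ± SE, three independent experiments, versus untreated.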

Series [5] deals with Mus musculus. Briefly: Anti-osteoporotic activity in ovariectomized postmenopausal Balb/c mouse model assessed as trabecular bone formation by measuring increase in bone volume fraction at 1 mg/kg, po qd via gavage for 6 weeks by micro CT-scan analysis relative to control. It is filed as functional. In outline: (§1)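 Female Balb/c mice, 8 weeks old, ovariectomized, 6 weeks osteopenia development, then 1.0 mg/kg/day or gum acacia vehicle by oral gavage once daily for 6 weeks (sham, OVx and treated groups). Bones collected after sacrifice for micro-CT of trabecular microarchitecture (BV/TV, Tb.N, Tb.Th, Tb.Sp, SMI) and biomechanical testing of femur and vertebrae (energy, stiffness); mean ± SE versus OVx.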

The subject of series [6] is Mus musculus. Kind of series: Anti-osteoporotic activity in ovariectomized postmenopausal Balb/c mouse model assessed as improvement in micro-artchitectural parameter in tibia by measuring trabecular number at 1 mg/kg, po qd via gavage for 6 weeks by micro CT-scan analysis (reference value: 1.49 +/- 0.25 /millimeter). It is filed as functional. In outline:
as §1

For series [7], the system named is Mus musculus. Briefly: Anti-osteoporotic activity in ovariectomized postmenopausal Balb/c mouse model assessed as improvement in micro-artchitectural parameter in tibia by measuring trabecular thickness at 1 mg/kg, po qd via gavage for 6 weeks by micro CT-scan analysis (reference value: 0.0475 +/- 0.0005 millimeter). It is filed as functional. In short, it runs like this:
as §1

The test system of series [8] is Mus musculus. Kind of series: Anti-osteoporotic activity in ovariectomized postmenopausal Balb/c mouse model assessed as improvement in micro-artchitectural parameter in tibia by measuring trabecular separation at 1 mg/kg, po qd via gavage for 6 weeks by micro CT-scan analysis (reference value: 0.387 +/- 0.038 millimeter). It is filed as functional. In outline:
as §1

The subject of series [9] is Mus musculus. Kind of series: Anti-osteoporotic activity in ovariectomized postmenopausal Balb/c mouse model assessed as improvement in micro-artchitectural parameter in tibia by measuring structural model index at 1 mg/kg, po qd via gavage for 6 weeks by micro CT-scan analysis (reference value: 2.32 +/- 0.08). It counts as functional. In outline: as §1
Series [10] relates to Mus musculus. Briefly: Anti-osteoporotic activity in ovariectomized postmenopausal Balb/c mouse model assessed as improvement in micro-artchitectural parameter in vertebrae by measuring trabecular number at 1 mg/kg, po qd via gavage for 6 weeks by micro CT-scan analysis (reference value: 2.24 +/- 0.16 /millimeter). It counts as functional. In short, it runs like this:
as §1

For series [11], the system named is Mus musculus. Kind of series: Anti-osteoporotic activity in ovariectomized postmenopausal Balb/c mouse model assessed as improvement in micro-artchitectural parameter in vertebrae by measuring structural model index at 1 mg/kg, po qd via gavage for 6 weeks by micro CT-scan analysis (reference value: 1.78 +/- 0.08). It counts as functional. In short, it runs like this:
as §1

For series [12], the system named is Mus musculus. Kind of series: Anti-osteoporotic activity in ovariectomized postmenopausal Balb/c mouse model assessed as increase in ALP gene expression in femur bone at 1 mg/kg, po qd via gavage for 6 weeks by RT-PCR method. It is filed as functional, organism-based. In outline:
(§2)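 Eight-week-old female Balb/c mice, ovariectomized and left 6 weeks for osteopenia to develop; groups sham+vehicle, OVx+vehicle, OVx+1.0 mg/kg/day, dosed once daily by oral gavage for 6 weeks in gum acacia/distilled water vehicle. Mice kept at 21°C, 12 h light/dark, chow and water ad libitum. Femoral bone mRNA or serum measured after sacrifice; mean ± SE versus OVx group.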

For series [13], the system named is Mus musculus. Kind of series: Anti-osteoporotic activity in ovariectomized postmenopausal Balb/c mouse model assessed as femur bone breaking strength by measuring energy at 1 mg/kg, po qd via gavage for 6 weeks by micro CT-scan analysis (reference value: 2.6 +/- 0.18 mJ). It is filed as functional. In outline: as §1
For series [14], the system named is Mus musculus. Briefly: Anti-osteoporotic activity in ovariectomized postmenopausal Balb/c mouse model assessed as mineral apposition rate at 1 mg/kg, po qd via gavage for 6 weeks by fluorochromes tetracycline and calcein labeling based histomorphometric analysis (reference value: 0.099 +/- 0.01 umeter/day). It is filed as functional.
Series [15] deals with Mus musculus. Kind of series: Estrogenic effect in uterine of ovariectomized postmenopausal Balb/c mouse model assessed as luminal area at 1 mg/kg, po qd via gavage for 6 weeks (reference value: 57.5 +/- 1.19 um2). It counts as ADME, organism-based. The conditions noted are these: in vivo, 1008 h.
Series [16] deals with Mus musculus. Kind of series: Anti-osteoporotic activity in ovariectomized postmenopausal Balb/c mouse model assessed as increase in BMP2 gene expression in femur bone at 1 mg/kg, po qd via gavage for 6 weeks by RT-PCR method. It is filed as functional, organism-based. In short, it runs like this: as §2
The test system of series [17] is Mus musculus. Briefly: Anti-osteoporotic activity in ovariectomized postmenopausal Balb/c mouse model assessed as increase in RunX2 gene expression in femur bone at 1 mg/kg, po qd via gavage for 6 weeks by RT-PCR method. It counts as functional, organism-based. In outline: as §2
For series [18], the system named is Mus musculus. Kind of series: Decrease in osteocalcin level in serum of ovariectomized postmenopausal Balb/c mouse model at 1 mg/kg, po qd via gavage for 6 weeks by ELISA. It is filed as functional, organism-based. In short, it runs like this: as §2
Series [19] relates to Mus musculus. Kind of series: Osteogenic activity in Balb/c mouse drill-hole fracture model assessed as increase in Sox9 mRNA level at 1 mg/kg, po qd via gavage for 21 days by RT-PCR method.
For series [20], the system named is Mus musculus. Briefly: Osteogenic activity in Balb/c mouse drill-hole fracture model assessed as increase in BMP2 mRNA level at 1 mg/kg, po qd via gavage for 21 days by RT-PCR method.
For series [21], the system named is Mus musculus. Kind of series: Osteogenic activity in Balb/c mouse drill-hole fracture model assessed as bone volume fraction at 1 mg/kg, po qd via gavage for 21 days by micro-CT method (reference value: 32.924 +/- 3.806%).
In series [22] the test system is Mus musculus. Briefly: Osteogenic activity in Balb/c mouse drill-hole fracture model assessed as trabecular separation at 1 mg/kg, po qd via gavage for 21 days by micro-CT method (reference value: 0.219 +/- 0.015 millimeter).

On to `COc1cc2oc(=O)cc(-c3ccccc3)c2cc1OCCCCCN1CCN(C)CC1`, for which the “fold change (FC)” value in the series with Mus musculus [1] turned out to be 2; in the series with Mus musculus [5], 1.5. Besides, the “Concentration giving maximal ALP increase” value in series [2] turned out to be 1 pM. In addition, the EC50 in [3] was determined as 2.3 µM. The outcome in the series with Mus musculus [4], with Mus musculus [12], in the series with Mus musculus [16], in the series with Mus musculus [17], in the series on Mus musculus [18] and in the series on Mus musculus [19] was Active. Further, the result in the series on Mus musculus [20] was Active. Further, the Activity with Mus musculus [6] was 2.7 /millimeter; in the series with Mus musculus [7], 0.052 mm; in the series on Mus musculus [8], 0.294 mm; with Mus musculus [10], 4.63 /millimeter; in the series with Mus musculus [13], 4.55 mJ; in the series on Mus musculus [14], 0.177 micrometer/day. Moreover, the Activity is on record as 75.75 um2 in the series with Mus musculus [15], 44.359% with Mus musculus [21] and 0.164 mm with Mus musculus [22]. Besides, the Activity_index in the series with Mus musculus [9] is given as 1.84; with Mus musculus [11], 1.07.
